The test system of data set [1] is Staphylococcus aureus. As to the kind of experiment: Antimicrobial activity against Staphylococcus aureus after 24 hrs by two fold serial dilution method. In kind it is functional, organism-based. The method, boiled down:
(§1)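 MIC determined in vitro by two-fold serial dilution, following the procedure recommended by the Clinical and Laboratory Standards Institute (CLSI).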

Data set [2] has as its system Staphylococcus aureus. As to the kind of experiment: Antimicrobial activity against methicillin-resistant Staphylococcus aureus after 24 hrs by two fold serial dilution method. The format is functional. The method, boiled down:
(§2)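 MICs by CLSI-recommended two-fold serial broth dilution against the listed bacterial strains.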

The subject of data set [3] is Staphylococcus aureus. In words: Antimicrobial activity against Staphylococcus aureus ATCC 25923 after 24 hrs by two fold serial dilution method. The format is functional. The method, boiled down:
as §2

Data set [4] relates to Staphylococcus aureus. As to the kind of experiment: Antimicrobial activity against Staphylococcus aureus ATCC 29213 after 24 hrs by two fold serial dilution method. The format is functional. The method in brief: as §2
The next data set concerns Enterococcus faecalis. In words: Antimicrobial activity against Enterococcus faecalis after 24 hrs by two fold serial dilution method. In kind it is functional, organism-based. The method in brief: as §1
The test system of the next data set is Klebsiella pneumoniae. As to the kind of experiment: Antimicrobial activity against Klebsiella pneumoniae after 24 hrs by two fold serial dilution method. In kind it is functional, organism-based. The method, boiled down: as §1
In data set [5] the test system is Escherichia coli. As to the kind of experiment: Antimicrobial activity against Escherichia coli after 24 hrs by two fold serial dilution method. The format is functional. The method, boiled down:
as §2

Data set [6] has as its system Escherichia coli. As to the kind of experiment: Antimicrobial activity against Escherichia coli ATCC 25922 after 24 hrs by two fold serial dilution method. In kind it is functional. The following applies: for MIC: ATCC 25922, 24 h. The method in brief: as §2
In data set [7] the test system is Acinetobacter baumannii. In words: Antimicrobial activity against Acinetobacter baumannii after 24 hrs by two fold serial dilution method. The format is functional. The method in brief: as §1
The subject of data set [8] is Pseudomonas aeruginosa. In words: Antimicrobial activity against Pseudomonas aeruginosa after 24 hrs by two fold serial dilution method. The format is functional. The method, boiled down:
as §2

Data set [9] relates to Pseudomonas aeruginosa. As to the kind of experiment: Antimicrobial activity against Pseudomonas aeruginosa ATCC 27853 after 24 hrs by two fold serial dilution method. In kind it is functional. The method, boiled down: as §2
Data set [10] concerns Acinetobacter baumannii. As to the kind of experiment: Potency index, ratio of chloromycin MIC to compound MIC against Acinetobacter baumannii. The format is functional.
The subject of data set [11] is Escherichia coli. As to the kind of experiment: Potency index, ratio of chloromycin MIC to compound MIC against Escherichia coli ATCC 25922. In kind it is functional.
Data set [12] has as its system Escherichia coli. As to the kind of experiment: Potency index, ratio of norfloxacin MIC to compound MIC against Escherichia coli ATCC 25922. In kind it is functional.
Data set [13] concerns Staphylococcus aureus. In words: Antimicrobial activity against methicillin-resistant Staphylococcus aureus measured every 24 hrs post passages for 16 days. The format is functional, organism-based. The method, boiled down: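 Resistance-development study in MRSA, with MIC re-measured over serial passages. Norfloxacin and chloromycin were run alongside as reference drugs.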

Data set [14] has as its system Staphylococcus aureus. In words: Bactericidal activity against methicillin-resistant Staphylococcus aureus assessed as log reduction in bacterial count at 4 times MIC measured up to 7 hrs by time kill assay. The format is functional. The method, boiled down: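 Time-kill kinetics against MRSA with the compound at 4 × MIC. Viable bacteria were counted over time as log CFU/mL.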

Data set [15] can be described thus: Cytotoxicity against […] RAW264.7 cells assessed as cell viability at 128 ug/ml after 24 hrs by MTT assay. In kind it is cell-based. The settings on record: read-out: Activity. The method in brief: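 Cytotoxicity in […] RAW 264.7 macrophages by MTT assay at concentrations up to 128 μg/mL. Read-out was percent cell viability.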
A general note: Tetrazolium dyes change colour on reduction, which living cells bring about.

Data set [16] has as its system Staphylococcus aureus. As to the kind of experiment: Membrane permeabilization of methicillin-resistant Staphylococcus aureus cytoplasmic membrane at 12 times MIC after 60 mins by propidium iodide staining based fluorescence assay. In kind it is functional, organism-based. The method, boiled down: (§3)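 Cytoplasmic membrane permeabilization of MRSA or E. coli with propidium iodide. Fluorescence intensity of the compound/PI-treated bacterial mixtures was followed over time up to steady state, with two control groups run in parallel.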

The subject of data set [17] is Escherichia coli. As to the kind of experiment: Membrane permeabilization of Escherichia coli cytoplasmic membrane at 12 times MIC after 60 mins by propidium iodide staining based fluorescence assay. The format is functional, organism-based. The method, boiled down:
as §3

Another data set deals with DNA. In words: Induction of methicillin-resistant Staphylococcus aureus DNA intercalation assessed as compound-DNA complex formation incubated for 1 hr by UV-visible absorption spectroscopy. In kind it is nucleic-acid assay.
Another data set deals with Albumin (Homo sapiens, UniProt P02768). As to the kind of experiment: Binding affinity to human serum albumin by UV-visible absorption spectroscopy. In kind it is ADME. The following applies: isolated protein.

For orientation: MIC means the least concentration at which growth counts as inhibited. Higher therefore signals a need for much substance.

Converted amounts (≈) assume the structure as drawn. The source made the active and inactive calls. No cut-off for these calls is given here.

Sequence of Albumin (P02768 whole entry): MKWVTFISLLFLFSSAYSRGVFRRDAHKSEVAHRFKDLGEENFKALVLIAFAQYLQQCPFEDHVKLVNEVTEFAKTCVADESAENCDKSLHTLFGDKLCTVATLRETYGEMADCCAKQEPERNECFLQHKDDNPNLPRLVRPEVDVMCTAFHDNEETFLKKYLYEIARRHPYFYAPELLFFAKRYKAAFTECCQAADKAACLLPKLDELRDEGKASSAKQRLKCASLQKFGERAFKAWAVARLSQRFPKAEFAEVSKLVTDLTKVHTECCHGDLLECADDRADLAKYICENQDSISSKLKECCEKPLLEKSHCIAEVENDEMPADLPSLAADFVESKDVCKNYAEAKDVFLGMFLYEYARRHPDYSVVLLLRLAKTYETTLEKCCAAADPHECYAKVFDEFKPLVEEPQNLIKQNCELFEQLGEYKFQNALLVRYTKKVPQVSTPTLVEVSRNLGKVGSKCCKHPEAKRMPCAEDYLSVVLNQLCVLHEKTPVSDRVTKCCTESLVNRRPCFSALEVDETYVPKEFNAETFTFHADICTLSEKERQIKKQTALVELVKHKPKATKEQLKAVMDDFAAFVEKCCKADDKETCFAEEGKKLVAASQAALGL

For `CCCCCCCCCCCCN1CCN(c2ccc3c4c(cccc24)C(=O)N(Nc2nccs2)C3=O)CC1`, the result in the data set with Staphylococcus aureus [1], in the data set on Staphylococcus aureus [2], in the data set with Staphylococcus aureus [3], with Staphylococcus aureus [4], in the data set with Enterococcus faecalis and in the data set on Klebsiella pneumoniae was inactive. The result in the data set on Escherichia coli [5], in the data set with Escherichia coli [6], in the data set on Acinetobacter baumannii [7], in the data set with Pseudomonas aeruginosa [8] and with Pseudomonas aeruginosa [9] was inactive.
In the data set on Acinetobacter baumannii [7], `O=C1c2cccc3c(N4CCOCC4)ccc(c23)C(=O)N1Nc1nccs1` yielded an MIC of 8 µg/mL (≈ 21 µM). The Ratio in the data set with Acinetobacter baumannii [10] is recorded as 2.
For `O=C1c2cccc3c(Br)ccc(c23)C(=O)N1Nc1nccs1`, the outcome with Staphylococcus aureus [1], in the data set with Staphylococcus aureus [2], in the data set on Staphylococcus aureus [3], in the data set with Staphylococcus aureus [4], in the data set with Enterococcus faecalis and in the data set with Klebsiella pneumoniae was Active. Moreover, the outcome in the data set on Escherichia coli [5], with Escherichia coli [6], in the data set on Acinetobacter baumannii [7], with Pseudomonas aeruginosa [8] and in the data set on Pseudomonas aeruginosa [9] was Active.
For `CCCCCCCCCCN1CCN(c2ccc3c4c(cccc24)C(=O)N(Nc2nccs2)C3=O)CC1`, the result with Staphylococcus aureus [1], with Staphylococcus aureus [2], with Staphylococcus aureus [3], in the data set with Staphylococcus aureus [4], in the data set on Enterococcus faecalis and in the data set with Klebsiella pneumoniae was inactive. Also, the outcome with Escherichia coli [5], in the data set with Escherichia coli [6], in the data set with Acinetobacter baumannii [7], with Pseudomonas aeruginosa [8] and in the data set with Pseudomonas aeruginosa [9] was inactive.
`O=C1c2cccc3c(N4CCNCC4)ccc(c23)C(=O)N1Nc1nccs1`: the MIC was 4 µg/mL (≈ 10.5 µM) against Staphylococcus aureus [2]; 4 µg/mL (≈ 10.5 µM) against Staphylococcus aureus [3] (ATCC 25923, 24 h); 2 µg/mL (≈ 5.27 µM) in the data set with Staphylococcus aureus [4] (ATCC 29213, 24 h); 4 to 16 µg/mL (≈ 10.5 to 42.2 µM) against Escherichia coli [5]; 4 to 16 µg/mL (≈ 10.5 to 42.2 µM) against Escherichia coli [6]; 4 to 16 µg/mL (≈ 10.5 to 42.2 µM) against Pseudomonas aeruginosa [8]. The compound also returned an MIC against Pseudomonas aeruginosa [9] (ATCC 27853, 24 h) of 4 to 16 µg/mL (≈ 10.5 to 42.2 µM). The outcome with Acinetobacter baumannii [7] was inactive. Further, the Ratio in the data set on Escherichia coli [11] amounted to 4; in the data set on Escherichia coli [12] it was 2. The result in the data set on Staphylococcus aureus [13], in the data set with Staphylococcus aureus [16], with Escherichia coli [17] and in the data set with DNA was Active. Moreover, the Activity is reported as greater than 3 CFU/ml with Staphylococcus aureus [14] and “Active” at Albumin. Moreover, the viability at 24 h, 128 ug/ml in [15] was 80.1%.
As for `CCCCCCCCCCCCCCCCN1CCN(c2ccc3c4c(cccc24)C(=O)N(Nc2nccs2)C3=O)CC1`, the outcome in the data set with Staphylococcus aureus [1], in the data set on Staphylococcus aureus [2], in the data set on Staphylococcus aureus [3], with Staphylococcus aureus [4], with Enterococcus faecalis and in the data set with Klebsiella pneumoniae was inactive. The outcome in the data set with Escherichia coli [5], in the data set with Escherichia coli [6], in the data set on Acinetobacter baumannii [7], in the data set with Pseudomonas aeruginosa [8] and in the data set with Pseudomonas aeruginosa [9] was inactive.
As to `CCn1cc(C(=O)O)c(=O)c2cc(F)c(N3CCNCC3)cc21` [NORFLOXACIN], the MIC in the data set on Escherichia coli [6] and against Acinetobacter baumannii [7] was 8 µg/mL (≈ 25.1 µM) in each case.

Source of the values: ChEMBL document CHEMBL4138260, “Novel Naphthalimide Aminothiazoles as Potential Multitargeting Antimicrobial Agents” (ACS Med Chem Lett, 2017).
